Activity calls are given as the source filed them. The rule behind the calls is not given here. Non-standard residues stand in square brackets, D forms with d. Residues, ends and D or L forms follow the SMILES beside them. Dmt = Cc1cc(O)cc(C)c1C[C@H](N)C(=O)O; Tic = O=C(O)[C@@H]1Cc2ccccc2CN1; βAla = NCCC(=O)O

Broadly, the Ki is the dissociation constant of the complex between target and ligand, obtained from inhibition or displacement. Higher therefore signals lower affinity. Broadly, the IC50 is the concentration needed to halve the response being measured. As usually defined, the EC50 is the concentration at which the effect is half-maximal. For orientation: Emax means the maximal effect, on the per cent scale that the assay sets. Broadly, the inhibition is the relative decrease from the control value, in per cent.

For test [1], the target named is T1, Kappa-type opioid receptor (Homo sapiens, UniProt P41145). The experiment in a line: Inhibition of [3H]U-69593 binding to human kappa opioid receptor expressed in CHO cells at 10 uM. The test is classed as cell-based.
In test [2] the target is T2, Mu-type opioid receptor (Homo sapiens, UniProt P35372). The experiment in a line: Displacement of [3H]DAMGO from human mu opioid receptor expressed in CHO cells. In kind it is cell-based. In outline:
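Competition binding run on membranes prepared from CHO cells that stably express the human mu receptor.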
A general note: Displacement assays read how much labelled ligand stays bound in the presence of the test substance.

For test [3], the target named is T1, Kappa-type opioid receptor. The experiment in a line: Displacement of [3H]U-69593 from human kappa opioid receptor expressed in CHO cells. In kind it is cell-based.
For test [4], the target named is T3, Delta-type opioid receptor (Homo sapiens, UniProt P41143). The test is described as follows: Displacement of [3H]naltrindole from human delta opioid receptor expressed in CHO cells. The test is classed as cell-based.
Test [5] addresses T3, Delta-type opioid receptor. The experiment in a line: Antagonist activity against human delta opioid receptor expressed in CHO cells assessed as inhibition of SNC80-stimulated [35S]GTP-gamma-S binding. In kind it is functional, cell-based. In outline:
(§1)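 CHO membranes stably expressing a single human opioid receptor were incubated with agonist plus varying compound concentrations, and [35S]GTPγS binding was measured. Agonists: μ, DAMGO 200 nM; δ, SNC-80 100 nM; κ, U50,488 100 nM. Imax is the maximal percent inhibition of agonist-stimulated binding.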

Test [6] addresses T1, Kappa-type opioid receptor. The experiment in a line: Antagonist activity against human kappa opioid receptor expressed in CHO cells assessed as inhibition of U50488-stimulated [35S]GTPgammaS binding. In kind it is functional, cell-based. In short, it runs like this: as §1
(In general: Binding of GTPγS marks nucleotide exchange on a G protein.)

For test [7], the target named is T3, Delta-type opioid receptor. The experiment in a line: Agonist activity at human delta opioid receptor expressed in CHO cells assessed as stimulation of [35S]GTP-gamma-S binding. In kind it is functional, cell-based. In short, it runs like this:
(§2)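 Membranes from CHO cells stably expressing only the human μ, δ or κ opioid receptor were incubated with various concentrations of compound, and stimulation of [35S]GTPγS binding was measured. Emax is the maximal percent stimulation. EC50 is the concentration giving 50% of Emax. EC50 was not calculated when Emax was 30% or lower.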

The target of test [8] is T2, Mu-type opioid receptor. The test is described as follows: Antagonist activity against human mu opioid receptor expressed in CHO cells assessed as inhibition of DAMGO-stimulated [35S]GTP-gamma-S binding. In kind it is functional, cell-based. In outline:
as §1

Test [9] concerns the target T1, Kappa-type opioid receptor. The test is described as follows: Agonist activity at human kappa opioid receptor expressed in CHO cells assessed as stimulation of [35S]GTPgammaS binding. In kind it is functional, cell-based. In outline: as §2
Test [10] addresses T2, Mu-type opioid receptor. The experiment in a line: Agonist activity at human mu opioid receptor expressed in CHO cells assessed as stimulation of [35S]GTP-gamma-S binding. In kind it is functional, cell-based. In outline: as §2
For test [11], the target named is Opioid receptors; mu & delta (Homo sapiens) (UniProt P41143+P35372). The experiment in a line: Selectivity for delta opioid receptor over mu opioid receptor. In kind it is protein assay. In outline: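 Competition binding to membranes of CHO cells stably expressing human μ or δ opioid receptors, each receptor in separate membranes. Selectivity comes from comparing the affinities at the two receptors.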
Sequence of Opioid receptors; mu & delta (Homo sapiens) (P35372 whole entry, looked up): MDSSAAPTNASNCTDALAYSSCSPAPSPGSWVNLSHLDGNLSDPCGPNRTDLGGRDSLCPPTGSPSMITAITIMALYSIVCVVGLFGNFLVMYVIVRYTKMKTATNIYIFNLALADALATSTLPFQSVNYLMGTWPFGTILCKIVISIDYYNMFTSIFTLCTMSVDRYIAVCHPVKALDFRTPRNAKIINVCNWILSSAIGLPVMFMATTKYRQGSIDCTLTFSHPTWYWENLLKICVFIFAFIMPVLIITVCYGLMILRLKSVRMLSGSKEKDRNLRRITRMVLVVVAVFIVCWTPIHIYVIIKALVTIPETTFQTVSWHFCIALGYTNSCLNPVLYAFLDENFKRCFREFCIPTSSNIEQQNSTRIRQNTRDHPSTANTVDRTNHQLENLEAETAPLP
Sequence of Opioid receptors; mu & delta (Homo sapiens) (P41143 whole entry, looked up): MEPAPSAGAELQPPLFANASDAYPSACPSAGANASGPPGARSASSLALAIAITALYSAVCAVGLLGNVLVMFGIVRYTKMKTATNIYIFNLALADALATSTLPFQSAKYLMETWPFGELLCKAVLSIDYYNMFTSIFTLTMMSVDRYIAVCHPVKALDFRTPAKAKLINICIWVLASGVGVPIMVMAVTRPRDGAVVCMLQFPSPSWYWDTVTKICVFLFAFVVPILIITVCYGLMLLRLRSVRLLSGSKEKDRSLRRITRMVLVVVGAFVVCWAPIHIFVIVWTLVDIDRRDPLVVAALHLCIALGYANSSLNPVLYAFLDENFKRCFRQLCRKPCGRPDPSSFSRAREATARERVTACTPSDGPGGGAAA

T1 sequence (P41145 whole entry): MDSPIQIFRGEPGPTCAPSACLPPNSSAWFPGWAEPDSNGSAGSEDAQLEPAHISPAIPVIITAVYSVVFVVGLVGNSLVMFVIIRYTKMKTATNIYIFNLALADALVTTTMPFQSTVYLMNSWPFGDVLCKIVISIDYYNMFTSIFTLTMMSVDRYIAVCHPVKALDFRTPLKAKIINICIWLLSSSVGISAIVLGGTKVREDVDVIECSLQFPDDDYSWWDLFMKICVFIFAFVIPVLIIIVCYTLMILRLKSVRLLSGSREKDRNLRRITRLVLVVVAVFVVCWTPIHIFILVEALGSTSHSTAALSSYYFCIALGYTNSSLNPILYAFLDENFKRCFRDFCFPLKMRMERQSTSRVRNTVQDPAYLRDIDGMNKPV
T2 sequence (P35372 whole entry): as the sequence (P35372 whole entry, looked up) above
T3 sequence (P41143 whole entry): as the sequence (P41143 whole entry, looked up) above

For `Cc1cc(O)cc(C)c1C[C@H](N)C(=O)N1Cc2ccccc2C[C@H]1C(=O)NCCC(=O)Oc1ccc2c(c1)[C@@]13CCCC[C@H]1[C@@H](C2)N(CC1CCC1)CC3`, the Ki came out at 0.28 nM in [1], 0.69 nM at Mu-type opioid receptor [2], 0.28 nM in test [3] and 1.5 nM in [4]. The 50% inhibitory concentration (IC50) in test [5] was 3.9 nM; on Mu-type opioid receptor [8], 97 nM. Also, the Imax in test [5] was 84%; at Mu-type opioid receptor [8] it was 47%. The outcome in [6] was inactive. In addition, the figures for the EC50 (in test [7]; in test [9]; on Mu-type opioid receptor [10]) were 2.8 nM, 6 nM and 8.9 nM, respectively. Also, the Emax is 18% in test [7], 130% in [9] and 79% on Mu-type opioid receptor [10].

In [1], `Cc1cc(O)cc(C)c1C[C@H](N)C(=O)N1Cc2ccccc2C[C@H]1C(=O)NCCC(=O)O` (H-[Dmt]-[Tic]-[βAla]-OH) registered an inhibition of 62%. In addition, in [4], the Ki turned out to be 4.2 nM. In test [5], the IC50 came to 10 nM and the Imax is 93%. For the same compound, in [6], the IC50 result is “Not Active” and the Imax result is “inactive”. Also, in [7], the result was inactive and the Emax was determined as 0.95%. Also, the Ratio Ki in [11] is 262.
